Measured values: ChEMBL document CHEMBL3232922, “Discovery and SAR of 6-alkyl-2,4-diaminopyrimidines as histamine H₄ receptor antagonists” (J Med Chem, 2014)
Calls of active or inactive are those of the source. The rule behind the calls is not given here.

Tests used:
[1] = Clearance in beagle dog at 2 mg/kg, iv; assay type: ADME, organism-based, Canis lupus familiaris; design: dose 2 mg/kg, route intravenous; settings: beagle, in vivo
[2] = Half life in monkey liver microsomes; assay type: ADME, Macaca mulatta; settings: rhesus monkey
Histamine H4 receptor [3] = molecular target: Histamine H4 receptor (Rattus norvegicus, UniProt Q91ZY1); test: Displacement of [3H]histamine from rat histamine H4 receptor expressed in SK-N-MC cells after 45 mins by competition binding analysis; assay type: cell-based
Procedure, shortened: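 Transfected cells expressing the H4 receptor, competition against [3H]histamine. Ki is the geometric mean of at least three independent determinations (each in triplicate), calculated by the Cheng–Prusoff equation.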

[4] = AUC in beagle dog at 10 mg/kg, po; assay type: ADME, organism-based, Canis lupus familiaris; design: dose 10 mg/kg, route oral; settings: plasma
Mus musculus [5] = test: Antipruritic activity against histamine-induced scratching C57/bl6 mouse model assessed as inhibition of itching at 5 to 20 mg/kg, po administered 30 mins prior to histamine challenge measured over 20 mins; assay type: functional, organism-based
Procedure, shortened: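 Mice (n = 6–8 per group) were dosed orally in 20% hydroxypropyl-β-cyclodextran 30 min before intradermal histamine (100 μg). Magnets were placed on the ear and the mice were put in containers above a solenoid. Scratch-specific signals were counted automatically over 20 min immediately after the histamine injection.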

[6] = AUC in beagle dog at 2 mg/kg, iv; assay type: ADME, organism-based, Canis lupus familiaris, Plasma; design: dose 2 mg/kg, route intravenous; settings: beagle, plasma
[7] = Ratio of drug level in brain to plasma in mouse at 5 mg/kg, po administered as single dose […] by LC-MS/MS analysis; assay type: ADME, organism-based; design: dose 5 mg/kg, route oral; settings: brain and plasma
[8] = Half life in beagle dog at 2 mg/kg, iv; assay type: ADME, organism-based, Canis lupus familiaris; design: dose 2 mg/kg, route intravenous; settings: in vivo
[9] = Tmax in Balb/c mouse at 20 mg/kg, po; assay type: ADME, organism-based; design: dose 20 mg/kg, route oral; settings: in vivo
[10] = Tmax in Balb/c mouse at 5 mg/kg, po; assay type: ADME, organism-based; design: dose 5 mg/kg, route oral; settings: in vivo
[11] = molecular target: T1, Voltage-gated inwardly rectifying potassium channel KCNH2 (Homo sapiens, UniProt Q12809); test: Inhibition of human ERG channel up to 30 uM by astemizole binding assay
Cytochrome P450 2D6 = Cytochrome P450 2D6 (Homo sapiens, UniProt P10635); test: Inhibition of CYP2D6 (unknown origin) at 50 to 100 uM; assay type: ADME
[12] = Clearance in Balb/c mouse at 2 mg/kg, iv; assay type: ADME, organism-based; design: dose 2 mg/kg, route intravenous; settings: in vivo
Histamine H4 receptor [13] = molecular target: T2, Histamine H4 receptor (Mus musculus, UniProt Q91ZY2); test: Antagonist activity at mouse histamine H4 receptor expressed in SK-N-MC cells assessed as reduction of histamine-induced inhibition of cAMP-mediated beta-galactosidase reporter gene activity treated 10 mins prior to histamine challenge by microplate reader analysis; assay type: functional, cell-based; settings: read-out: pA2 (converted)
T2 sequence (Q91ZY2 whole entry): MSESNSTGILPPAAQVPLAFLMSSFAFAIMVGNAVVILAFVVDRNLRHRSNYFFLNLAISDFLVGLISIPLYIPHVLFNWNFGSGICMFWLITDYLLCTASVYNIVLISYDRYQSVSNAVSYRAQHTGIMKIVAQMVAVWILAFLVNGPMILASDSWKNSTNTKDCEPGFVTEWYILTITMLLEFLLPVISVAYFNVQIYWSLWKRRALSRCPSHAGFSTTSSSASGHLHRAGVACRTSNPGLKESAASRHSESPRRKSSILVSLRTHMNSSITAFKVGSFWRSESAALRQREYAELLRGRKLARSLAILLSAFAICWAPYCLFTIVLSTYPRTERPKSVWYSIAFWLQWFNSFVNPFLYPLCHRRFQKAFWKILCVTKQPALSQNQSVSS

[14] = AUC in Balb/c mouse at 5 mg/kg, po; assay type: ADME, organism-based; design: dose 5 mg/kg, route oral; settings: plasma
Cytochrome P450 3A4 = Cytochrome P450 3A4 (Homo sapiens, UniProt P08684); test: Inhibition of CYP3A4 (unknown origin) at 50 to 100 uM; assay type: ADME
[15] = molecular target: T1, Voltage-gated inwardly rectifying potassium channel KCNH2; test: Inhibition of human ERG channel transfected in HEK293 cells assessed as reduction in delayed rectifier current by patch clamp assay; assay type: cell-based
Procedure, shortened: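 The delayed rectifier current (IKr) was recorded in hERG-transfected HEK293 cells with the compound at 3 μM.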

[16] = Initial plasma concentration in Balb/c mouse at 2 mg/kg, iv; assay type: ADME, organism-based; design: dose 2 mg/kg, route intravenous
[17] = Toxicity in rabbit purkinje fibers; assay type: tissue-based, Oryctolagus cuniculus, Purkinje fiber; settings: ex_vivo
[18] = Tmax in mouse kidney at 5 mg/kg, po administered as single dose by LC-MS/MS analysis; assay type: ADME, organism-based; design: dose 5 mg/kg, route oral
Procedure, shortened: (§1)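 Mice received one oral dose of 5 mg/kg. Brain, liver and kidneys were surgically removed from three mice per time point for up to 96 h after dosing. Tissue drug levels were measured by LC–MS/MS with a lower limit of quantitation of 1 ng/g. Tmax and t1/2 are reported as means.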

[19] = Half life in mouse brain at 5 mg/kg, po administered as single dose by LC-MS/MS analysis; assay type: ADME, organism-based; design: dose 5 mg/kg, route oral; procedure, shortened: as §1
[20] = Half life in Sprague-Dawley rat at 2 mg/kg, iv; assay type: ADME, organism-based; design: dose 2 mg/kg, route intravenous; settings: Sprague-Dawley, in vivo
[21] = Half life in Sprague-Dawley rat at 50 mg/kg, po; assay type: ADME, organism-based; design: dose 50 mg/kg, route oral; settings: in vivo
[22] = Half life in Sprague-Dawley rat at 500 mg/kg, po; assay type: ADME, organism-based; design: dose 500 mg/kg, route oral; settings: in vivo
[23] = Cmax in Sprague-Dawley rat at 10 mg/kg, po; assay type: ADME, organism-based; design: dose 10 mg/kg, route oral; settings: in vivo
[24] = Half life in rat liver microsomes; assay type: ADME
[25] = Volume of distribution at steady state in beagle dog at 2 mg/kg, iv; assay type: ADME, organism-based, Canis lupus familiaris; design: dose 2 mg/kg, route intravenous; settings: in vivo, read-out: Vdss
[26] = Half life in human liver microsomes; assay type: ADME
Mus musculus [27] = test: Antiinflammatory activity in po dosed Balb/c mouse assessed as inhibition of LPS-induced TNF-alpha release at plasma concentration of 5.7 nM administered 30 mins prior to LPS challenge measured after 2 hrs by ELISA; assay type: functional, organism-based
Mus musculus [28] = test: Antiinflammatory activity against po dosed collagen-induced arthritis mouse model assessed as inhibition of clinical score; assay type: functional, organism-based
Procedure, shortened: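 Mouse collagen-induced arthritis model. Compound was given orally in 20% hydroxypropyl-β-cyclodextran, with eight mice per group.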

[29] = Half life in Balb/c mouse at 2 mg/kg, iv; assay type: ADME, organism-based; design: dose 2 mg/kg, route intravenous; settings: in vivo
[30] = Cmax in rat at 10 mg/kg, po; assay type: ADME, organism-based; design: dose 10 mg/kg, route oral; settings: in vivo
[31] = Cmax in beagle dog at 10 mg/kg, po; assay type: ADME, organism-based, Canis lupus familiaris; design: dose 10 mg/kg, route oral; settings: in vivo
[32] = AUC in Sprague-Dawley rat at 10 mg/kg, po; assay type: ADME, organism-based; design: dose 10 mg/kg, route oral; settings: plasma
Histamine H4 receptor [33] = molecular target: T3, Histamine H4 receptor (Homo sapiens, UniProt Q9H3N8); test: Agonist activity at human H4 receptor
[34] = Initial plasma concentration in Sprague-Dawley rat at 2 mg/kg, iv; assay type: ADME, organism-based; design: dose 2 mg/kg, route intravenous
[35] = Half life in Balb/c mouse at 20 mg/kg, po; assay type: ADME, organism-based; design: dose 20 mg/kg, route oral; settings: in vivo
Histamine H4 receptor [36] = molecular target: T3, Histamine H4 receptor; test: Antagonist activity at human histamine H4 receptor expressed in SK-N-MC cells assessed as reduction of histamine-induced inhibition of cAMP-mediated beta-galactosidase reporter gene activity treated 10 mins prior to histamine challenge by microplate reader analysis; assay type: functional, cell-based; settings: read-out: pA2 (converted)
[37] = Clearance in rat at 2 mg/kg, iv; assay type: ADME, organism-based; design: dose 2 mg/kg, route intravenous; settings: in vivo
[38] = Oral bioavailability in Sprague-Dawley rat at 10 mg/kg; assay type: ADME, organism-based; settings: in vivo
[39] = AUC in Sprague-Dawley rat at 50 mg/kg, po; assay type: ADME, organism-based; design: dose 50 mg/kg, route oral; settings: plasma
[40] = AUC in Balb/c mouse at 20 mg/kg, po; assay type: ADME, organism-based; design: dose 20 mg/kg, route oral; settings: plasma
Salmonella typhimurium = test: Genotoxicity in Salmonella typhimurium by Ames test; assay type: toxicity, organism-based; settings: salmonella enterica subsp. enterica serovar typhimurium

T1 sequence (Q12809 whole entry): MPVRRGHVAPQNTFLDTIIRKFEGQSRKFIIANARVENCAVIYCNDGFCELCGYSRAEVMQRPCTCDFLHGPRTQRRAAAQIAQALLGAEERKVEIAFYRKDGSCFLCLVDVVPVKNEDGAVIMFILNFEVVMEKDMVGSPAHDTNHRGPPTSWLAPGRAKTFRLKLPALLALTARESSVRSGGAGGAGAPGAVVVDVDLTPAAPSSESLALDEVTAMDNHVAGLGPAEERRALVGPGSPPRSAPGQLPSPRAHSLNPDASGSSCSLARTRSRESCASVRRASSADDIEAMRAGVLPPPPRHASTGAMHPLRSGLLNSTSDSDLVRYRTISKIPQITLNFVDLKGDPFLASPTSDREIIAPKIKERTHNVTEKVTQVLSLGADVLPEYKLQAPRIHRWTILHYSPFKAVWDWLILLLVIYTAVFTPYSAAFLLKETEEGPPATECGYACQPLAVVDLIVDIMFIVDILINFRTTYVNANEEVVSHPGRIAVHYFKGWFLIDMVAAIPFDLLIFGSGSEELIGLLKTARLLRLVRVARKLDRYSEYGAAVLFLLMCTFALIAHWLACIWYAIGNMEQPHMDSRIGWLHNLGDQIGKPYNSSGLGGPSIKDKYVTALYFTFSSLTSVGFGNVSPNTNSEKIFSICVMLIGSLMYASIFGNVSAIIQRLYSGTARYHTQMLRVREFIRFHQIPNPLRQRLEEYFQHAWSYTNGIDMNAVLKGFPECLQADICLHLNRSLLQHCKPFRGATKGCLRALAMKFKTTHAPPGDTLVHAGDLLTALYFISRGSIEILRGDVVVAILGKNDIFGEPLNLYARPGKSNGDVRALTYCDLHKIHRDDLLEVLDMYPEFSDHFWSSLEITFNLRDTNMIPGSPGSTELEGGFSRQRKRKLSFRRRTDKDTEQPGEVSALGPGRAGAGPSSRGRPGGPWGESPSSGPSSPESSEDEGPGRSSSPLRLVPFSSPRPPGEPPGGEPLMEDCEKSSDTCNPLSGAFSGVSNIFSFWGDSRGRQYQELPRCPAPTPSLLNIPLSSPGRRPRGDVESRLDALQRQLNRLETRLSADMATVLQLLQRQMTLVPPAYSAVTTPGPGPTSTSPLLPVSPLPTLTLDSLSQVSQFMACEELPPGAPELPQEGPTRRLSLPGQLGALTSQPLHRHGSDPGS
T3 sequence (Q9H3N8 whole entry): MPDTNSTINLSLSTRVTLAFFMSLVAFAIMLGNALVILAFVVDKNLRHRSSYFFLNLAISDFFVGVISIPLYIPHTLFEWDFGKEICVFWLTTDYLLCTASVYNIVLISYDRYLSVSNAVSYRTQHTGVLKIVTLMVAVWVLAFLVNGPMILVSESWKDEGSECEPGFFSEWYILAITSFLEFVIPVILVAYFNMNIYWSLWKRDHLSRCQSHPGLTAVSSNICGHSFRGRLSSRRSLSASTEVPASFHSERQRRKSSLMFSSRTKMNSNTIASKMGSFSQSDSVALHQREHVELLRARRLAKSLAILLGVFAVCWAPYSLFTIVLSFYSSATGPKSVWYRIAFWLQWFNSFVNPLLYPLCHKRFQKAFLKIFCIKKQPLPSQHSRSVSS
Cytochrome P450 3A4, sequence (P08684 whole entry): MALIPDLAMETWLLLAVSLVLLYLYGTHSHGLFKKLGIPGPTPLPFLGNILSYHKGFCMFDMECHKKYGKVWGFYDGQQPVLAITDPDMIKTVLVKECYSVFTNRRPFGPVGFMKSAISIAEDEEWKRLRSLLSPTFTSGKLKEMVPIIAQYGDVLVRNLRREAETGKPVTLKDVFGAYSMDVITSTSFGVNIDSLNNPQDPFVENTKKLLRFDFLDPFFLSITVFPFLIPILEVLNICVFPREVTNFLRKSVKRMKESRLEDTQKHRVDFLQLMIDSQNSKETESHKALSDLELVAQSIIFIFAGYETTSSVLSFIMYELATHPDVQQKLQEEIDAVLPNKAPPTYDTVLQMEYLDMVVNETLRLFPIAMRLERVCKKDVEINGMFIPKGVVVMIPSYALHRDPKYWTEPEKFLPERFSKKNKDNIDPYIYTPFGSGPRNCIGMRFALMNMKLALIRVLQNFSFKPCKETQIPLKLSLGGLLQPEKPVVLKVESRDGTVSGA
Histamine H4 receptor (Rattus norvegicus, UniProt Q91ZY1), sequence (Q91ZY1 whole entry): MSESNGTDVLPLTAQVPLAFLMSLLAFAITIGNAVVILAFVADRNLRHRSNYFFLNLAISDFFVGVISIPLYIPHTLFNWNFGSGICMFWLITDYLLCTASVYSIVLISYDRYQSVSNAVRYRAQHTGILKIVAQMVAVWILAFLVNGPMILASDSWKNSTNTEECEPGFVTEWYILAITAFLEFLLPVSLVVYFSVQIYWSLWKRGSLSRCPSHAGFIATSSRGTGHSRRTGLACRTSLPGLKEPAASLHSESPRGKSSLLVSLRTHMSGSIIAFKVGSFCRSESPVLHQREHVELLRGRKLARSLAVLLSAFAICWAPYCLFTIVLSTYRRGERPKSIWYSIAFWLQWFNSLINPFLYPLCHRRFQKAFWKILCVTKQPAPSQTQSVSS
Cytochrome P450 2D6, sequence (P10635 whole entry): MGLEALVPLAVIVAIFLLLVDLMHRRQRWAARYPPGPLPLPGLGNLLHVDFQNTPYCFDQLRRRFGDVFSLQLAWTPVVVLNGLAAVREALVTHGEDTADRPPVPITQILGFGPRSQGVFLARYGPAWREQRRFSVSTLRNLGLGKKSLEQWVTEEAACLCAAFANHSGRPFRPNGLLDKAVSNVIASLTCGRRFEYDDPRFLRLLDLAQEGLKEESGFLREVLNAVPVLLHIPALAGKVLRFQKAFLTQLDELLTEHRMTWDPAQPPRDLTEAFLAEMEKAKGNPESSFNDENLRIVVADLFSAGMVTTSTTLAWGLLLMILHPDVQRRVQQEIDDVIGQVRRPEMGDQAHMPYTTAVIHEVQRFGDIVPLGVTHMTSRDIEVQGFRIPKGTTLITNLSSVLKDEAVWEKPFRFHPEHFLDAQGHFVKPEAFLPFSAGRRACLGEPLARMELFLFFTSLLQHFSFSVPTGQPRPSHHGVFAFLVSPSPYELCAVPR

## CC(C)c1cc(N2CC[C@@H](N)C2)nc(N)n1 [JNJ-39758979]
[1]
  clearance: 23.3 mL/min/kg
[2]
  half-life: > 2 h
Histamine H4 receptor [3]
  Ki: 188 nM
[4]
  AUC: 31.6 µM·h
Mus musculus [5]
  inhibition: Active
[6]
  AUC: 6.7 µM·h
[7]
  Kp: 22.7
[8]
  half-life: 10.2 h
[9]
  Tmax: 0.5 h
[10]
  Tmax: 2 h
[11]
  inhibition (INH): Not Active
Cytochrome P450 2D6
  inhibition (INH): Not Active
[12]
  clearance: 40 mL/min/kg
Histamine H4 receptor [13]
  Kb: 5.01 nM
[14]
  AUC: 9.69 µM·h
Cytochrome P450 3A4
  inhibition (INH): Not Active
[15]
  INH: > 10 µM
[16]
  C0: 1020 nM
[17]
  Activity: Non-toxic
[18]
  Tmax: 2 h
[19]
  half-life: 42.5 h
[20]
  half-life: 2.1 h
[21]
  half-life: 5.45 h
[22]
  half-life: 12 h
[23]
  Cmax: 260 nM
[24]
  half-life: > 2 h
[25]
  Vd: 19.9 L/kg
[26]
  half-life: > 2 h
Mus musculus [27]
  inhibition: Active
Mus musculus [28]
  inhibition: Dose-dependent effect
[29]
  half-life: 7.8 h
[30]
  Cmax: 300 nM
[31]
  Cmax: 3900 nM
[32]
  AUC: 2.43 µM·h
Histamine H4 receptor [33]
  EC50: > 10000 nM
[34]
  C0: 1100 nM
[35]
  half-life: 4.7 h
Histamine H4 receptor [36]
  Kb: 12.6 nM
[37]
  clearance: 36.7 mL/min/kg
[38]
  bioavailability: 35%
[39]
  AUC: 13.4 µM·h
[40]
  AUC: 24.6 µM·h
Salmonella typhimurium
  Activity: Non-toxic
